Data reported in ChEMBL document CHEMBL2169837 (J Med Chem, 2012).
In brackets after ≈: the same amount, converted by molar mass. Activity calls are given as the source filed them. The calls are words filed in the database; no cut-off is given here.

Assays:
Vasopressin V2 receptor [1] = biological target: T1, Vasopressin V2 receptor (Homo sapiens, UniProt P30518); assay: Displacement of [3H]-AVP from human vasopressin V2 receptor expressed in CHO cells after 30 mins; assay type: cell-based
Vasopressin V2 receptor [2] = biological target: T1, Vasopressin V2 receptor; assay: Agonist activity at human vasopressin V2 receptor expressed in CHO cells assessed as cAMP accumulation after 30 mins by TR-FRET based HTRF assay; assay type: functional, cell-based
Outline: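 CHO cells stably expressing human V2R, 5 × 10^3 per well on polyornithine, used 24 h after seeding. Cells lysed and cAMP read by HTRF (TR-FRET). Kact/Kinact from three independent experiments in triplicate, mean ± SEM.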

[3] = Solubility of the compound in HEPES buffer at pH 7.4 after 24 hrs; assay type: physicochemical
Outline: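 Solubility measured in pH 7.4 HEPES buffer after 24 h incubation at 22 °C.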

Vasopressin V2 receptor [4] = biological target: T1, Vasopressin V2 receptor; assay: Antagonist activity at human vasopressin V2 receptor expressed in CHO cells assessed as inhibition of AVP-induced cAMP accumulation after 30 mins by TR-FRET based HTRF assay; assay type: functional, cell-based
Outline: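 CHO cells stably expressing human V2R, 5 × 10^3 per well on polyornithine, used 24 h after seeding. Incubated 30 min at 37 °C with compound (10−12 to 10−5 M) plus phosphodiesterase inhibitor RO 201724 0.1 mM. Antagonist mode run with 1 nM AVP. Cells lysed and cAMP read by HTRF (TR-FRET). Kact/Kinact from three independent experiments in triplicate, mean ± SEM.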

Vasopressin V1b receptor = biological target: T2, Vasopressin V1b receptor (Homo sapiens, UniProt P47901); assay: Displacement of [3H]-AVP from human vasopressin V1b receptor expressed in CHO cells after 30 mins; assay type: cell-based
T2 sequence (P47901 whole entry): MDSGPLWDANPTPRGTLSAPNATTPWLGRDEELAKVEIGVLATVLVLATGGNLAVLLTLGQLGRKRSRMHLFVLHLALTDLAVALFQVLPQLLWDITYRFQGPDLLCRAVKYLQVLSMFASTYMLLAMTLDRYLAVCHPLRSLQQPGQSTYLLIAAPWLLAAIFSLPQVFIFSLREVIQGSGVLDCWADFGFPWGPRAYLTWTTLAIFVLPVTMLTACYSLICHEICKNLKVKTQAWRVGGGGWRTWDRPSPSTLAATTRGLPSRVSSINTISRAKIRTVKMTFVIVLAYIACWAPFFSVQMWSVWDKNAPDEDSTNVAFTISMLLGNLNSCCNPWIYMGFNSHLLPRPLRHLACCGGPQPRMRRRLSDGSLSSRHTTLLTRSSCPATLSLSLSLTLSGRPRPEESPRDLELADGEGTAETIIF

Vasopressin V1a receptor [5] = biological target: T3, Vasopressin V1a receptor (Homo sapiens, UniProt P37288); assay: Displacement of [3H]-AVP from human vasopressin V1a receptor expressed in CHO cells after 30 mins; assay type: cell-based
Target sequence in this assay (P37288 whole entry): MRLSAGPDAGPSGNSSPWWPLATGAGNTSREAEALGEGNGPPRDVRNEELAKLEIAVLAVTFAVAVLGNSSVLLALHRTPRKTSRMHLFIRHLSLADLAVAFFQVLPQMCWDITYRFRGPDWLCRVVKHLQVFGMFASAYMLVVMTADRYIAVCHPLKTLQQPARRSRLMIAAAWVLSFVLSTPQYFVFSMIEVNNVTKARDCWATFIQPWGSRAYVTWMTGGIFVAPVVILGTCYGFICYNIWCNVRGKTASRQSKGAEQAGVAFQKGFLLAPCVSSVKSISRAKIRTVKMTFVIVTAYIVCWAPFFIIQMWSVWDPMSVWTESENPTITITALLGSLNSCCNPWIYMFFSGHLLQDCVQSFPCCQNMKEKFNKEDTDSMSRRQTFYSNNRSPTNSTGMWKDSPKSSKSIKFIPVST

Oxytocin receptor [6] = biological target: T4, Oxytocin receptor (Homo sapiens, UniProt P30559); assay: Displacement of [3H]-AVP from human oxytocin receptor expressed in CHO cells after 30 mins; assay type: cell-based
T4 sequence (P30559 whole entry): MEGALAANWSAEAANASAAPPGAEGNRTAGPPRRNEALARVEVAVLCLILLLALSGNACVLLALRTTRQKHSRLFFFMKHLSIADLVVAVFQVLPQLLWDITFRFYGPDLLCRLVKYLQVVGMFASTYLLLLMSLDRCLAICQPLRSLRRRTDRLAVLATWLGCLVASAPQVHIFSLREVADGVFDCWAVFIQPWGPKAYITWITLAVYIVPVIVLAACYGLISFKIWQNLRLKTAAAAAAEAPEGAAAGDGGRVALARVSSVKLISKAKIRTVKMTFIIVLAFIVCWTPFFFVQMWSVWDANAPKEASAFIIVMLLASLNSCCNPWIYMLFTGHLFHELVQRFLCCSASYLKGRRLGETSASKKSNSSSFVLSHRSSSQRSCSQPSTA

Vasopressin V2 receptor [7] = biological target: T1, Vasopressin V2 receptor; assay: Binding affinity to SNAP-tagged vasopressin V2 receptor expressed in HEK293 cells after 1 hr by TR-FRET assay; assay type: cell-based
Outline: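 HEK 293T cells electroporated with SNAP-tag–V2R and grown 48 h. Receptor labeled 1 h at 37 °C with SNAP-Lumi4-Tb (100 nM) or SNAP-RED (300 nM), then washed. Rising fluorescent-ligand concentrations added and incubated overnight at 4 °C. TR-FRET read with excitation 340 nm, emission 620/665 nm. Nonspecific binding taken with 10 μM unlabeled ligand. Kd from saturation, three experiments in triplicate.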

[8] = biological target: T5, Vasopressin V1b receptor (Homo sapiens) (UniProt P47901); assay: Displacement of [3H]-AVP from human vasopressin V1b receptor expressed in CHO cells at 10 uM after 30 mins; assay type: cell-based
T5 sequence (whole entry): T2 sequence (P47901 whole entry)
Outline: (§1)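 Human OTR, V1aR or V1bR membranes from CHO cells, [3H]-AVP displacement with compound at a single 10 μM concentration, 30 min at 30 °C in Tris-HCl pH 7.4/MgCl2/BSA buffer.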

Vasopressin V1a receptor [9] = biological target: T3, Vasopressin V1a receptor; assay: Displacement of [3H]-AVP from human vasopressin V1a receptor expressed in CHO cells at 10 uM after 30 mins; assay type: cell-based; outline: as §1
Target sequence in this assay (P37288 whole entry, looked up): as the sequence (P37288 whole entry) above

Oxytocin receptor [10] = biological target: T4, Oxytocin receptor; assay: Binding affinity to oxytocin receptor
Outline: (§2)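 Membranes (5 μg protein) from CHO cells stably expressing human V2R, V1aR, V1bR or OTR. Incubated 30 min at 30 °C in 50 mM Tris-HCl pH 7.4, 5 mM MgCl2, 1 mg/mL BSA with [3H]-AVP (1−2 nM) and competitor from 100 pM to 100 μM. Nonspecific binding with 10 μM AVP. GF/C filtration; Ki by nonlinear least-squares regression. Triplicate, at least three membrane batches.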

Vasopressin V1a receptor [11] = biological target: T3, Vasopressin V1a receptor; assay: Binding affinity to vasopressin V1a receptor; outline: as §2
Target sequence in this assay (P37288 whole entry): as the sequence (P37288 whole entry) above

T1 sequence (P30518 whole entry): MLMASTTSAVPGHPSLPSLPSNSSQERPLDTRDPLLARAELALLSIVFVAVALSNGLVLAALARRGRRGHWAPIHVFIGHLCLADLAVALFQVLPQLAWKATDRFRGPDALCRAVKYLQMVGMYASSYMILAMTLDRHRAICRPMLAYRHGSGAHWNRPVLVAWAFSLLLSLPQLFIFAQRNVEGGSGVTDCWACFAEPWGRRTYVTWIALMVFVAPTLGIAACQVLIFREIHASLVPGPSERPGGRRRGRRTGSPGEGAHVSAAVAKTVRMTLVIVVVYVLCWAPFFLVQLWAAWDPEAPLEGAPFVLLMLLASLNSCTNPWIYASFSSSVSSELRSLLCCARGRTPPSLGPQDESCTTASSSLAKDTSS

SMILES | Ki (Vasopressin V2 receptor [1]) [nM] | Activity (Vasopressin V2 receptor [2]) | solubility at 24 h [3] [µM] | Kb (Vasopressin V2 receptor [4]) [nM] | inhibition (Vasopressin V2 receptor [4]) | Ki (Vasopressin V1b receptor) [nM] | Ki (Vasopressin V1a receptor [5]) [nM] | Ki (Oxytocin receptor [6]) [nM] | Kd (Vasopressin V2 receptor [7]) [nM] | inhibition [8] [%] | inhibition (Vasopressin V1a receptor [9]) [%] | Ki (Oxytocin receptor [10]) [nM] | Ki (Vasopressin V1a receptor [11]) [nM]
CCN(CC)c1ccc2c(-c3ccc(S(=O)(=O)NCCOCCOCCOCCC(=O)NC4CCCN(C(=O)c5ccc(NC(=O)c6ccccc6-c6ccccc6)cc5)c5ccccc54)cc3S(=O)(=O)[O-])c3ccc(=[N+](CC)CC)cc-3oc2c1 (configuration not stated) | 16.8 | inactive | 6.2 (≈ 7.47 µg/mL) | 8.91 | Dose-dependent effect |  |  |  |  |  |  |  | 
CCN(CC)c1ccc2c(-c3ccc(S(=O)(=O)NC4CCCN(C(=O)c5ccc(NC(=O)c6ccccc6-c6ccccc6)cc5)c5ccccc54)cc3S(=O)(=O)[O-])c3ccc(=[N+](CC)CC)cc-3oc2c1 (configuration not stated) | 25.3 | inactive | 2.1 (≈ 2.1 µg/mL) | 3.8 | Dose-dependent effect |  |  |  |  |  |  |  | 
CCN1/C(=C/C=C/C=C/C2=[N+](CC)c3ccc(S(=O)(=O)[O-])cc3C2(C)C)C(C)(CCCC(=O)NCCOCCOCCOCCn2cc(CNC(=O)CCC(=O)NC3CCCN(C(=O)c4ccc(NC(=O)c5ccccc5-c5ccccc5)cc4)c4ccccc43)nn2)c2cc(S(=O)(=O)O)ccc21 (configuration not stated) | 9.02 | inactive |  | 0.1 | Dose-dependent effect | > 10000 | 1750 | 808 | 2.33 | < 50 |  |  | 
CCN1/C(=C/C=C/C=C/C2=[N+](CC)c3ccc(S(=O)(=O)[O-])cc3C2(C)C)C(C)(CCCC(=O)NCCOCCOCCOCCOCCOCCOCCn2cc(CNC(=O)CCC(=O)NC3CCCN(C(=O)c4ccc(NC(=O)c5ccccc5-c5ccccc5)cc4)c4ccccc43)nn2)c2cc(S(=O)(=O)O)ccc21 (configuration not stated) | 14.2 | inactive |  | 0.54 | Dose-dependent effect |  |  |  | 2.53 |  |  |  | 
CCN(CC)c1ccc2c(-c3ccc(S(=O)(=O)[O-])cc3S(=O)(=O)NCCOCCOCCOCCn3cc(CNC(=O)CCC(=O)NC4CCCN(C(=O)c5ccc(NC(=O)c6ccccc6C)cc5)c5ccccc54)nn3)c3ccc(=[N+](CC)CC)cc-3oc2c1 (configuration not stated) | 188 | inactive |  | 164 | Dose-dependent effect | > 10000 | > 10000 | 307 |  | < 50 | < 50 |  | 
Cc1ccccc1C(=O)Nc1ccc(C(=O)N2CCCC(N(C)C)c3ccccc32)cc1 (configuration not stated) [MOZAVAPTAN] |  | inactive |  |  | Dose-dependent effect |  |  |  |  |  |  | 660 | 195
CCN(CC)c1ccc2c(-c3ccc(S(=O)(=O)NCCCCC(=O)NC4CCCN(C(=O)c5ccc(NC(=O)c6ccccc6-c6ccccc6)cc5)c5ccccc54)cc3S(=O)(=O)[O-])c3ccc(=[N+](CC)CC)cc-3oc2c1 (configuration not stated) | 7.6 | inactive | 3.1 (≈ 3.41 µg/mL) | 0.66 | Dose-dependent effect |  |  |  |  |  |  |  | 
CCN(CC)c1ccc2c(-c3ccc(S(=O)(=O)N4CCN(CCC(=O)NC5CCCN(C(=O)c6ccc(NC(=O)c7ccccc7-c7ccccc7)cc6)c6ccccc65)CC4)cc3S(=O)(=O)[O-])c3ccc(=[N+](CC)CC)cc-3oc2c1 (configuration not stated) | 12.7 | inactive | 3.7 (≈ 4.23 µg/mL) | 2.03 | Dose-dependent effect |  |  |  |  |  |  |  | 
CCN(CC)c1ccc2c(-c3ccc(S(=O)(=O)NCCOCCOCCOCCn4cc(CNC(=O)CCC(=O)NC5CCCN(C(=O)c6ccc(NC(=O)c7ccccc7C)cc6)c6ccccc65)nn4)cc3S(=O)(=O)[O-])c3ccc(=[N+](CC)CC)cc-3oc2c1 (configuration not stated) | 54.3 | inactive | 3.4 (≈ 4.4 µg/mL) | 16.7 | Dose-dependent effect | > 10000 | > 10000 | 495 |  | < 50 | < 50 |  | 
